Pf Dd2 growth: P. falciparum Dd2 growth inhibitors, primary screen, SYBR Green fluorescence, single dose replicates. 72 h; stronger effect = lower value. activity change, % at 10 µM. 94,000 compounds, 2.3% hits. AID 1159554, 2015; in the data active = activity change below about -80%; inconclusive = no clear call, values can overlap the other calls
KDM4C inh: inhibitors of GASC-1 (KDM4C) histone demethylase, primary screen, biochemical, single concentration HTS. GST-KDM4C 2-372, H3K9me3 peptide, LANCE TR-FRET. inhibition, % at 12.5 µM. AID 720574, 2013. 96,000 compounds, 0.15% hits;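 active = mean replicate inhibition above about 25%, with at least 55% of replicates also reaching it, limit read from the data, passing the limit was not always enough; inconclusive = only one of those two conditions met; inactive = neither condition met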
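material = GST-tagged GASC-1 (JMJD2C) catalytic fragment, aa 2-372 | amount = enzyme final amount 10 nM | medium = HEPES buffer, pH 7.5, plus ascorbate | also added = H3K9me3 peptide substrate, Fe(II), 2-oxoglutarate | dosing = single dose | times = 30 min demethylation and 1 h detection at room temperature | detection = LANCE TR-FRET | read-out basis = Fall in 671/618 emission ratio as inhibition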
IDH1 R132H inh: inhibitors of IDH1 R132H reductase, primary screen, biochemical, plate reader, single point. 70,000 compounds, 0.18% hits. Isocitrate dehydrogenase [NADP] cytoplasmic (Homo sapiens), O75874. inhibition, % at 10 µM. diaphorase/resazurin fluorescence, 60 min; in the data active = inhibition above about 34%; inconclusive = no clear call, values can overlap the other calls; inactive = below about 11%;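 also: 0% = DMSO and 100% = no enzyme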
Target sequence (O75874 whole entry R132H): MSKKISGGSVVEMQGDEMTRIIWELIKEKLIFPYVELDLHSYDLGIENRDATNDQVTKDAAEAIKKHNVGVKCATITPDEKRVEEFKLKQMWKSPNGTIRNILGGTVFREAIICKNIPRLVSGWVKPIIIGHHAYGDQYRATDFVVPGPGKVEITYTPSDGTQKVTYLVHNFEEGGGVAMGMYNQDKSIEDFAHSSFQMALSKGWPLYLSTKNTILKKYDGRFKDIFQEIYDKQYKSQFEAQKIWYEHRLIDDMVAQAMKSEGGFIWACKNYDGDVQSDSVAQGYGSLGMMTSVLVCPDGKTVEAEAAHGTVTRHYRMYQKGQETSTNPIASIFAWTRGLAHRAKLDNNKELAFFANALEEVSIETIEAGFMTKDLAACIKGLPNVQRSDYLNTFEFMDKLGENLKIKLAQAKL
T cruzi growth-1: T. cruzi intracellular proliferation inhibitors, primary screen, cell-based, beta-gal Tulahuen parasites, NIH3T3 host, luminescence | inhibition, % at 8.34 µM | T. cruzi beta-gal in NIH3T3, GalScreen luminescence, 90 h | 77,000 compounds, 5.9% hits;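 active = mean inhibition above about 93%, with at least 55% of replicates each passing it, limit read from the data, passing the limit was not always enough; inconclusive = only one of those two conditions holds; inactive = neither condition holds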
T cruzi growth-2: T. cruzi intracellular proliferation inhibitors, confirmation, cell-based, NIH3T3 host, beta-gal parasite, luminescence, cherry-pick; shares compounds with T cruzi growth-1; T. cruzi beta-gal in NIH3T3, GalScreen luminescence, 90 h; inhibition, % at 8.35 µM; 5,600 compounds, 72% hits;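 active = mean replicate inhibition above about 95% and at least 55% of replicates individually reaching it, limit read from the data; inconclusive = only one of the two criteria is met; inactive = neither criterion is met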
T cruzi growth-3: inhibitors of intracellular T. cruzi replication, confirmation, NIH3T3 host cells, beta-gal parasites, cherry-pick, set 2 | T. cruzi beta-gal in NIH3T3, GalScreen luminescence, 90 h | inhibition, % at 2.09 µM | 5,600 compounds, 21% hits | shares compounds with T cruzi growth-1;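 active = mean inhibition above about 95%, with at least 55% of replicates also reaching it, limit read from the data; inconclusive = meets just one of the two conditions; inactive = meets neither condition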;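 also: plate controls were neutral control median for no effect and positive control median for full effect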
3T3 cytotox: cytotoxicity in mouse NIH/3T3 fibroblasts, confirmation, cytotoxicity control for T. cruzi proliferation inhibitor project, cell-based, cherry-pick, single point. cytotoxicity (signal decrease), % at 8.35 µM. NIH/3T3 viability, CellTiter-Glo ATP luminescence, 90 h. shares compounds with T cruzi growth-1. 5,600 compounds, 14% hits;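 active = mean signal decrease across replicates above about 35% based on untreated-well scatter, with enough replicates individually passing, limit read from the data; inconclusive = no rule stated though some were filed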;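 also: 0% = median of neutral control wells and 100% = median of positive control wells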
NIH3T3 tox 2: NIH/3T3 fibroblast cytotoxicity, confirmation, cytotoxicity control, cell-based, cherry-pick, single point, set 2. shares compounds with T cruzi growth-1. NIH/3T3 viability, CellTiter-Glo ATP luminescence, 90 h. inhibition, % at 24.9 µM. 5,600 compounds, 56% hits;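 active = mean loss of cell viability signal at or above a set limit, and enough replicates individually reaching it; inconclusive = meets only the mean limit or only the replicate share; inactive = meets neither condition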;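 also: 0% = median of neutral control wells and 100% = median of positive control wells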
* = called active by the depositor; ? = inconclusive; nt = no result shown. Rows were chosen to be rich in hits. Some 5.8% of all compounds tested hit in one or more screens of this group.

SMILES	Pf Dd2 growth	KDM4C inh	IDH1 R132H inh	T cruzi growth-1	T cruzi growth-2	T cruzi growth-3	3T3 cytotox	NIH3T3 tox 2
Cc1ccccc1-c1ccc([C@H]2[C@@H](CO)N3CCCCN(S(=O)(=O)c4ccc(F)cc4)C[C@H]23)cc1	-67	-2	nt	109*	98*	?	12	105*
COc1ccc(NC(=O)N(C)C[C@H]2OCCCC[C@H](C)Oc3ccc(NC(=O)Nc4ccc(C(F)(F)F)cc4)cc3C(=O)N([C@H](C)CO)C[C@@H]2C)cc1	-4	0	1	?	nt	nt	nt	nt
CO[C@H]1CN(C)C(=O)c2ccc(NC(C)=O)cc2OC[C@@H](C)N(Cc2cc(F)ccc2F)C[C@@H]1C	-10	0	0	-9	nt	nt	nt	nt
COc1cccc(C#Cc2ccc3c(c2)O[C@@H](CN(C)C(C)=O)[C@H](C)CN([C@H](C)CO)S3(=O)=O)c1	-58	-1	-8	74	nt	nt	nt	nt
C[C@H]1CN([C@@H](C)CO)C(=O)c2cc(C3=CCCCC3)cnc2O[C@@H]1CN(C)C(=O)c1cccc(F)c1	-46	0	-3	105*	108*	22	-7	53*
Cc1ccc(S(=O)(=O)Nc2ccc3c(c2)C(=O)N([C@H](C)CO)C[C@H](C)[C@H](CN(C)C(=O)Nc2ccc(C(F)(F)F)cc2)OCCCC[C@H](C)O3)cc1	-22	0	nt	101*	101*	116*	-15	-1
C[C@H](CO)N1C[C@H](C)[C@@H](CN(C)Cc2ccc(Oc3ccccc3)cc2)Oc2c(NS(=O)(=O)c3ccc(Cl)cc3)cccc2C1=O	-48	-2	nt	102*	?	77	21	100*
C[C@H](CO)N1C[C@H](C)[C@H](CN(C)CC2CC2)Oc2ccc(NC(=O)Nc3ccc(C(F)(F)F)cc3)cc2CC1=O	-76	-1	nt	29	nt	nt	nt	nt
C[C@@H]1CN([C@H](C)CO)C(=O)c2cccc(NC(=O)Nc3ccc(F)cc3)c2O[C@H]1CN(C)Cc1ccc(C(=O)Nc2ccccc2N)cc1	-78	2	nt	nt	nt	nt	nt	nt
C[C@H]1CN([C@@H](C)CO)C(=O)CCCn2cc(nn2)CO[C@H]1CN(C)C(=O)c1ccc(N2CCN(C)CC2)cc1	-6	1	1	?	42	-20	-25	-38
C[C@@H]1CN([C@H](C)CO)C(=O)c2ccccc2-c2ccccc2CO[C@H]1CN(C)S(=O)(=O)c1cccc(C#N)c1	-56	-1	nt	?	48	28	5	22
CN(C)C(=O)c1ccc(-c2ccc([C@@H]3[C@@H](C#N)N(C(=O)C4CCOCC4)[C@H]3CO)cc2)cc1	25	0	nt	98*	78	21	-15	18
C[C@@H]1CN([C@@H](C)CO)C(=O)c2cc(/C=C/c3ccccc3)cnc2O[C@H]1CN(C)Cc1ccncc1	-27	-1	1	120*	114*	92	22	19
C[C@@H]1CN([C@@H](C)CO)C(=O)c2c(c3ccccc3n2C)-c2ccccc2CO[C@@H]1CN(C)S(C)(=O)=O	-19	0	1	40	nt	nt	nt	nt
C[C@H]1CCCCO[C@H](CN(C)S(=O)(=O)c2ccc(Cl)cc2)[C@@H](C)CN([C@@H](C)CO)C(=O)c2cc(NS(=O)(=O)c3cccs3)ccc2O1	nt	0	nt	114*	104*	62	8	-19

Source: PubChem (Broad Institute)
